# Measurements from different studies.
# CSF1R autoinhibited: Macrophage colony-stimulating factor 1 receptor, autoinhibited (CSF1R, Homo sapiens, UniProt P07333)
# CSF1R: Macrophage colony-stimulating factor 1 receptor (CSF1R, Homo sapiens, UniProt P07333)
SMILES,target,observed,technique,concentration,remaining binding [%]
C=CC(=O)N1CCC(C(=O)NCC(=O)N2CCN(c3nc(-c4cnc(N)nc4C(F)F)nc(N4CCOCC4)n3)CC2)CC1,CSF1R autoinhibited,binding,competition with immobilised ligand,1 µM,20
Nc1cnc(N2CCc3cc(S(=O)(=O)Nc4c(F)cc(Cl)cc4F)cc(N4CCCC4=O)c32)nc1,CSF1R autoinhibited,cell-free assay,competition with immobilised ligand,1 µM,100
N#Cc1ccccc1CSc1nnc2c(n1)[nH]c1ccccc12,CSF1R,binding,competition with immobilised ligand,10 µM,100
COc1ccnn2ncc(-c3ccnc(N(C)C)n3)c12,CSF1R,binding,,1 µM,100
O=C(c1ccc(Nc2ncc(Cl)c(-c3ccc(Cl)s3)n2)cc1)N1CCC(N2CCCC2)CC1,CSF1R autoinhibited,binding,competition with immobilised ligand,1 µM,17
CN(C(=O)c1ccccc1)c1cc(N(C)c2ccc3c(c2)CCc2ccc(C(=O)NCCN4CCOCC4)cc2C3=O)ccc1F,CSF1R,cell-free assay,competition with immobilised ligand,1 µM,98
C[C@@H]1CN(c2ccc3ncc(-c4ccc5[nH]nc(C6CC6)c5c4)n3n2)C[C@H](C)O1,CSF1R,binding,competition with immobilised ligand,50 nM,100
CCN1CCN(Cc2ccc(C(=O)Nc3ccc(C)c(Oc4ccc5c(c4)CC(=O)N5)c3)cc2C(F)(F)F)CC1,CSF1R autoinhibited,binding,competition with immobilised ligand,1 µM,100
CN(C)c1nccc(-c2cnc3ncccn23)n1,CSF1R autoinhibited,binding,,1 µM,65
COc1cnc(Nc2cccc(S(N)(=O)=O)c2)nc1N1CCN(c2ccccc2)CC1,CSF1R autoinhibited,binding,competition with immobilised ligand,1 µM,99
Cc1cc(-n2nc(Cc3cc(F)cc(C(F)(F)F)c3)nc2C)ccc1C(N)=O,CSF1R autoinhibited,cell-free assay,competition with immobilised ligand,1 µM,100
CN(CCCC(F)(F)F)c1nccc(-c2cnn3ncccc23)n1,CSF1R,binding,,1 µM,93
CCOC(=O)c1cc2cc(-c3cc(C(=O)NCc4ccc(C(=O)O)cc4)nn3C)ccc2[nH]1,CSF1R autoinhibited,cell-free assay,competition with immobilised ligand,0.1 µM,94
O=C(NCC1CCOCC1)c1n[nH]cc1NC(=O)c1c(F)cccc1F,CSF1R autoinhibited,binding,competition with immobilised ligand,1 µM,62
c1cnn2ncc(-c3ccnc(N4CCC45COC5)n3)c2c1,CSF1R,binding,,1 µM,100
CC(=O)C1=C(C)N(c2cccc(C(F)(F)F)c2)C(=O)N[C@@H]1c1ccc(C#N)nc1,CSF1R,cell-free assay,competition with immobilised ligand,1 µM,99.4
CNC(=O)[C@@H]1CC[C@@H](n2c(-c3ccc4cnccc4c3)nc3ccc(C(=O)NCc4cccc(C(N)=O)c4)cc32)C1,CSF1R autoinhibited,binding,competition with immobilised ligand,1 µM,80
N[C@H]1CCN(c2nccc(-c3cnn4ncccc34)n2)C1,CSF1R,binding,,1 µM,100
Cc1cnc(Nc2ccc(C(=O)N3CCC(N4CCCC4)CC3)cc2)nc1-c1cc2ccccc2s1,CSF1R autoinhibited,binding,competition with immobilised ligand,1 µM,45
